Read-outs that look alike come from different tables or passages of the source.

For series [1] the following is noted: cited from earlier work.
The nature of series [2]: Brain and plasma pharmacokinetics after ip administration of 5 mg/kg. It counts as in vivo. Conditions: mice, after ip injection of 5 mg/kg of 4. In outline: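 Mice received the test compound at 5 mg/kg ip. Brain and plasma levels were followed over time to give elimination rates from each compartment. In a repeat-dose arm, tissues were sampled 4 h after a single 5 mg/kg ip dose or 4 h after the second of two doses given 4 h apart. Brain-to-plasma concentration ratios were calculated for each regimen.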

For series [3] the following is noted: stated as known for 1 and related congeners, no reference given; cited from earlier work.
The format of series [4] is in vivo. Particulars: plasma concentration after ip versus oral administration.
Series [5] deals with acetylated α-tubulin. As to the kind of experiment: Acetylated α-tubulin in brain homogenates after repeated dosing. It counts as in vivo. Conditions: normal mice, 1 day after two 5 mg/kg doses (ip).

With `C/C1=C/C[C@@H](/C(C)=C/c2csc(C)n2)OC(=O)C[C@H](O)C(C)(C)C(=O)[C@H](C)[C@@H](O)[C@@H](C)CCC1` [epothilone D], in series [1], the brain penetration result is “brain penetrant”; the “differential between brain and plasma half-life” value is on record as “large differential”.

In the case of `C[C@H](Nc1c(-c2c(F)cc(O)cc2F)c(Cl)nc2ncnn12)C(F)(F)F` [compound 6], in series [2], the “distribution of metabolites in brain and plasma samples” value is given as “detected predominantly in plasma”.

Consider `CNCCCOc1cc(F)c(-c2c(Cl)nc3ncnn3c2N[C@@H](C)C(F)(F)F)c(F)c1` [compound 1, cevipabulin], for which the oral bioavailability result in series [3] is reported as “orally bioavailable”.

Consider `C[C@H](Nc1c(-c2c(F)cc(OCCCO)cc2F)c(Cl)nc2ncnn12)C(F)(F)F` [compound 4, (S)-3-(4-(5-Chloro-7-((1,1,1-trifluoropropan-2-yl)amino)-[1,2,4]triazolo[1,5-a]pyrimidin-6-yl)-3,5-difluorophenoxy)-propan-1-ol], for which, in series [4], the oral bioavailability result is given as “orally bioavailable”. Also, in series [5], the “acetylated α-tubulin (marker of stable MTs) in brain homogenates” value was “significant elevation”.

Consider `C[C@H](Nc1c(-c2c(F)cc(OCCC(=O)O)cc2F)c(Cl)nc2ncnn12)C(F)(F)F` [compound 5], for which the “distribution of metabolites in brain and plasma samples” value in series [2] is on record as “detected predominantly in plasma”.

With `C/C(=C\c1csc(C)n1)[C@@H]1C[C@@H]2O[C@]2(C)CCC[C@H](C)[C@H](O)[C@@H](C)C(=O)C(C)(C)[C@@H](O)CC(=O)O1` [epothilone B], in series [1], the brain penetration result is given as “brain penetrant”; the “differential between brain and plasma half-life” value is “large differential”.

The record behind these values is publication PMC4569539 (Bioorganic & medicinal chemistry letters, 2015).
